ChEMBL document CHEMBL5715959, “Inhibition of histone methyltransferase EZH2 in Schistosoma mansoni in vitro by GSK343 reduces egg laying and decreases the expression of genes implicated in DNA replication and noncoding RNA metabolism” (2018)
The source made the active and inactive calls. The calls are words filed in the database; no cut-off is given here.

Columns and labels:
Schistosoma mansoni [1] = experiment: Antischistosomal activity against Schistosoma mansoni assessed as loss of spines at 20 uM incubated for 24 hrs by scanning electron microscopy analysis; assay type: functional, organism-based
How it was run: (§1)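 Newly transformed schistosomula were held 16 h in M169 with 2% FBS, serotonin, hypoxanthine, hydrocortisone, triiodothyronine and antibiotics at 37°C, 5% CO2, at 2,000 per well. They were then exposed to 20 μM GSK343 or 0.1% DMSO for 24 and 48 h. Fixation was modified Karnovsky (pH 7.4) with 1% osmium post-fix, then ethanol dehydration, critical-point drying, gold coating and SEM. Lengths came from three experiments, each with 20 schistosomula.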

Schistosoma mansoni [2] = experiment: Antischistosomal activity against Schistosoma mansoni assessed as increased length of schistosomula at 20 uM incubated for 24 to 48 hrs by scanning electron microscopy analysis; assay type: functional; settings: time 24-48 hrs; how it was run: as §1
Schistosoma mansoni [3] = experiment: Antischistosomal activity against Schistosoma mansoni assessed as developmental changes at 20 uM incubated for 24 hrs by scanning electron microscopy analysis; assay type: functional, organism-based; how it was run: as §1
Schistosoma mansoni [4] = experiment: Antischistosomal activity against Schistosoma mansoni assessed as down-regulated LDL receptor mRNA level in schistosomula at 20 uM incubated for 48 hrs by RT-qPCR analysis; assay type: functional, organism-based
How it was run: (§2)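 Schistosomula (supplemented M169) or adult worms (supplemented RPMI) were treated 48 h with 20 μM GSK343 or 0.1% DMSO at 37°C, 5% CO2. qPCR normalizer genes were chosen from RNA-seq data as those with TPM >1 and a treated/control ratio of 0.9–1.1 that were not differentially expressed. Relative expression was calculated by comparative Ct; significance by t-test.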

Schistosoma mansoni [5] = experiment: Antischistosomal activity against Schistosoma mansoni assessed as down-regulated MEG-4 mRNA level in schistosomula at 20 uM incubated for 48 hrs by RT-qPCR analysis; assay type: functional, organism-based; how it was run: as §2
Schistosoma mansoni [6] = experiment: Antischistosomal activity against adult female Schistosoma mansoni assessed as rupture of blisters in dorsal region at 20 uM incubated for 24 to 48 hrs by scanning electron microscopy analysis; assay type: functional, organism-based; settings: time 24-48 hrs
How it was run: (§3)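 Adult couples were taken by perfusion into supplemented RPMI, one couple per well, and adapted 2 h at 37°C, 5% CO2. They were exposed to 20 μM GSK343 or 0.1% DMSO for 24 and 48 h. Fixation used modified Karnovsky with osmium post-fix, followed by ethanol dehydration, critical-point drying, gold sputtering and scanning electron microscopy of tegument surfaces.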

Schistosoma mansoni [7] = experiment: Antischistosomal activity against adult female Schistosoma mansoni assessed as damaged tegument with extensive sloughing at 20 uM incubated for 24 to 48 hrs by scanning electron microscopy analysis; assay type: functional, organism-based; settings: time 24-48 hrs; how it was run: as §3
Schistosoma mansoni [8] = experiment: Antischistosomal activity against female Schistosoma mansoni assessed as down-regulated Tyrosinase 1 mRNA level at 20 uM incubated for 48 hrs by RT-qPCR analysis; assay type: functional, organism-based; how it was run: as §2
Schistosoma mansoni [9] = experiment: Cytotoxicity against Schistosoma mansoni assessed as decrease in viability at 20 uM incubated for 5 days by CellTiter-Glo Luminescent assay relative to control; assay type: functional; settings: time 5 day
How it was run: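 Newly transformed schistosomula pre-cultured 16 h in M169 with 2% FBS, serotonin, hypoxanthine, hydrocortisone, triiodothyronine and antibiotics at 37°C, 5% CO2, then 100–120 per well exposed up to 5 days to compound or 0.1% DMSO. ATP in intact larvae read by luminescence, expressed as % of vehicle; three replicate experiments, two-way ANOVA.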

Schistosoma mansoni [10] = experiment: Antischistosomal activity against Schistosoma mansoni assessed as lower growth rate at 20 uM incubated for 24 to 48 hrs by scanning electron microscopy analysis; assay type: functional; settings: time 24-48 hrs; how it was run: as §1
Schistosoma mansoni [11] = experiment: Antischistosomal activity against Schistosoma mansoni assessed as down-regulated Glucose transport protein mRNA level in schistosomula at 20 uM incubated for 48 hrs by RT-qPCR analysis; assay type: functional, organism-based; how it was run: as §2
Schistosoma mansoni [12] = experiment: Antischistosomal activity against adult female Schistosoma mansoni assessed as decrease in number of eggs laid at 20 uM incubated for 24 to 48 hrs by […] analysis relative to control; assay type: functional; parameters: scale not given: the % may be the effect or the level left; settings: time 24-48 hrs
Schistosoma mansoni [13] = experiment: Antischistosomal activity against juvenile Schistosoma mansoni assessed as damaged anterior region at 20 to 50 uM incubated for 48 hrs by scanning electron microscopy analysis; assay type: functional, organism-based; settings: in the assay text read “at 50 uM” for “at 20 to 50 uM”
How it was run: (§4)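 Juvenile worms recovered by perfusion, five per well in supplemented RPMI (10% FBS, antibiotics, 37°C, 5% CO2), 2 h adaptation, then exposed 48 h to compound or 0.1% DMSO. Fixed in modified Karnovsky reagent (pH 7.4), washed in cacodylate buffer, post-fixed 1 h in 1% osmium tetroxide, ethanol-dehydrated, critical-point dried, gold-sputtered and imaged by scanning electron microscopy.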

Schistosoma mansoni [14] = experiment: Antischistosomal activity against juvenile Schistosoma mansoni assessed as damaged dorsal surface ridge at 20 to 50 uM incubated for 48 hrs by scanning electron microscopy analysis; assay type: functional, organism-based; settings: dose 20-50 µM; how it was run: as §4
Schistosoma mansoni [15] = experiment: Antischistosomal activity against adult Schistosoma mansoni assessed as increased H3K4me3 level at 20 uM incubated for 48 hrs by Western blotting analysis; assay type: functional, organism-based
How it was run: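 Fifty adult worm pairs were treated 48 h with 20 μM GSK343 or vehicle in supplemented RPMI/10% FBS, then lysed in Triton buffer. Nuclear pellets were acid-extracted overnight in 0.25 M HCl at 4°C and histones were TCA-concentrated. 10 μg went on 15% SDS-PAGE and nitrocellulose, probed with anti-H3K27me3, K9ac, K27ac or K4me3, then IRDye secondaries; infrared densitometry was normalized to anti-H3. Three biological replicates; t-test.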

Schistosoma mansoni [16] = experiment: Antischistosomal activity against Schistosoma mansoni assessed as deterioration of tegument with blisters at 20 uM incubated for 24 hrs by scanning electron microscopy analysis; assay type: functional, organism-based; how it was run: as §1
Schistosoma mansoni [17] = experiment: Antischistosomal activity against adult female Schistosoma mansoni assessed as presence of blisters in dorsal region at 20 uM incubated for 24 to 48 hrs by scanning electron microscopy analysis; assay type: functional, organism-based; settings: time 24-48 hrs; how it was run: as §3
Schistosoma mansoni [18] = experiment: Antischistosomal activity against adult male Schistosoma mansoni assessed as lesions of tegument around tubercles at 20 uM incubated for 48 hrs by scanning electron microscopy analysis; assay type: functional, organism-based; how it was run: as §3
Schistosoma mansoni [19] = experiment: Antischistosomal activity against adult Schistosoma mansoni assessed as drastic reduction in pairing of couples at 50 uM incubated for 3 hrs by inverted microscope analysis relative to control; assay type: functional; parameters: scale not given: the % may be the effect or the level left
How it was run: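 Paired adult worms were cultured in RPMI/10% FBS with antibiotics at 37°C, 5% CO2, with GSK343 or 0.1% DMSO. They were viewed by inverted microscope at 3, 6, 12, 24 and 48 h. Motility was scored on a 0–3 scale (3 full movement, 1.5 partial or immobile but alive, 0 dead); death meant no movement over more than 2 min. Pairing was recorded. Three experiments, each with 10 pairs; mean ± SD.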

Schistosoma mansoni [20] = experiment: Induction of apoptosis in Schistosoma mansoni assessed as DNA fragmentation at 20 uM incubated for 72 hrs by TUNEL staining based inverted microscope analysis; assay type: functional, organism-based
How it was run: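 Schistosomula, 2,000 per well in supplemented M169 after 16 h pre-culture, exposed 72 h to compound or DMSO, then fixed 60 min, permeabilized and TUNEL-labelled for DNA strand breaks. Mounted with DAPI counterstain and imaged by ApoTome fluorescence microscopy at 40× objective.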

Schistosoma mansoni [21] = experiment: Antischistosomal activity against Schistosoma mansoni assessed as down-regulated FA binding protein mRNA level in schistosomula at 20 uM incubated for 48 hrs by RT-qPCR analysis; assay type: functional, organism-based; how it was run: as §2

CCCc1cc(C)[nH]c(=O)c1CNC(=O)c1cc(-c2ccnc(N3CCN(C)CC3)c2)cc2c1cnn2C(C)C
Activity (Schistosoma mansoni [1]): Active | fold change (FC) (Schistosoma mansoni [2]): 1.1 | Activity (Schistosoma mansoni [3]): inactive | Activity (Schistosoma mansoni [4]): Active | Activity (Schistosoma mansoni [5]): Active | Activity (Schistosoma mansoni [6]): Active | Activity (Schistosoma mansoni [7]): Active | Activity (Schistosoma mansoni [8]): Active | Activity (Schistosoma mansoni [9]): 70% | fold change (FC) (Schistosoma mansoni [10]): 4 | Activity (Schistosoma mansoni [11]): Active | Activity (Schistosoma mansoni [12]): 40% | Activity (Schistosoma mansoni [13]): Active | Activity (Schistosoma mansoni [14]): Active | Activity (Schistosoma mansoni [15]): Active | Activity (Schistosoma mansoni [16]): Active | Activity (Schistosoma mansoni [17]): Active | Activity (Schistosoma mansoni [18]): Active | Activity (Schistosoma mansoni [19]): ~0% | Activity (Schistosoma mansoni [20]): Active | Activity (Schistosoma mansoni [21]): Active
